Results from ChEMBL document CHEMBL1799968, “Dimethyl-diphenyl-propanamide derivatives as nonsteroidal dissociated glucocorticoid receptor agonists” (J Med Chem, 2010).

Tests used:
Rattus norvegicus [1] = test: Toxicity in carrageenan-induced paw edema Sprague-Dawley rat model assessed as increase in blood glucose level at 100 mg/kg, po measured […] by glucometer; assay type: organism-based; design: dose 100 mg/kg, route oral; conditions: in vivo
Outline: (§1)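 Carrageenan paw edema rats (male SD, fasted, single oral dose, carrageenan 2 h postdose). Blood glucose was read by glucometer on tail-nick samples, at baseline and 5 h after dosing.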

[2] = target: T1, Glucocorticoid receptor (Homo sapiens) (UniProt P04150); test: Transrepression activity of glucocorticoid receptor in human A549 cells assessed as inhibition of IL1beta-stimulated NFkappaB-dependent E-selectin transcription by luciferase reporter gene assay relative to Dexamethasone; assay type: cell-based
T1 sequence (whole entry): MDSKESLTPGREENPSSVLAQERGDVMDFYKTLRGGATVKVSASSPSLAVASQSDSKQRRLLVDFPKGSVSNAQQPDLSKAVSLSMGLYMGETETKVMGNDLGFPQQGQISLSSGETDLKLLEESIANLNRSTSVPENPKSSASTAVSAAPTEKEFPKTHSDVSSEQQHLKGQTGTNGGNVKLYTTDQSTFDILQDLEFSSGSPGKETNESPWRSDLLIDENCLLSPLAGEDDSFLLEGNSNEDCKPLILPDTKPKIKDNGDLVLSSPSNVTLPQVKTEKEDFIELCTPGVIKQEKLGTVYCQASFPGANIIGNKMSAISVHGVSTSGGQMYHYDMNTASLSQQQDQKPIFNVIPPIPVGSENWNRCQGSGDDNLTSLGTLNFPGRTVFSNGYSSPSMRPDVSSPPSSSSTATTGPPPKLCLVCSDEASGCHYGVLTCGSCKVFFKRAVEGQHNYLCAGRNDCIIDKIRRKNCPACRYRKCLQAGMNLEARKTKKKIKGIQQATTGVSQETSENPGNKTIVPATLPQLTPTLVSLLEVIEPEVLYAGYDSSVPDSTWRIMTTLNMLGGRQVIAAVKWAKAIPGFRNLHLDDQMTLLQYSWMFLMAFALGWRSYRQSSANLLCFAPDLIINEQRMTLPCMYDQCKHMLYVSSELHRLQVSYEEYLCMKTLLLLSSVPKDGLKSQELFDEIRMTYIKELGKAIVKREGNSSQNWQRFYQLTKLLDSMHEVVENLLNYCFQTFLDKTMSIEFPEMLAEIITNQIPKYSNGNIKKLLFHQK

Progesterone receptor = target: T2, Progesterone receptor (Homo sapiens, UniProt P06401); test: Binding affinity to progesterone receptor by fluorescence polarization assay
T2 sequence (P06401 whole entry): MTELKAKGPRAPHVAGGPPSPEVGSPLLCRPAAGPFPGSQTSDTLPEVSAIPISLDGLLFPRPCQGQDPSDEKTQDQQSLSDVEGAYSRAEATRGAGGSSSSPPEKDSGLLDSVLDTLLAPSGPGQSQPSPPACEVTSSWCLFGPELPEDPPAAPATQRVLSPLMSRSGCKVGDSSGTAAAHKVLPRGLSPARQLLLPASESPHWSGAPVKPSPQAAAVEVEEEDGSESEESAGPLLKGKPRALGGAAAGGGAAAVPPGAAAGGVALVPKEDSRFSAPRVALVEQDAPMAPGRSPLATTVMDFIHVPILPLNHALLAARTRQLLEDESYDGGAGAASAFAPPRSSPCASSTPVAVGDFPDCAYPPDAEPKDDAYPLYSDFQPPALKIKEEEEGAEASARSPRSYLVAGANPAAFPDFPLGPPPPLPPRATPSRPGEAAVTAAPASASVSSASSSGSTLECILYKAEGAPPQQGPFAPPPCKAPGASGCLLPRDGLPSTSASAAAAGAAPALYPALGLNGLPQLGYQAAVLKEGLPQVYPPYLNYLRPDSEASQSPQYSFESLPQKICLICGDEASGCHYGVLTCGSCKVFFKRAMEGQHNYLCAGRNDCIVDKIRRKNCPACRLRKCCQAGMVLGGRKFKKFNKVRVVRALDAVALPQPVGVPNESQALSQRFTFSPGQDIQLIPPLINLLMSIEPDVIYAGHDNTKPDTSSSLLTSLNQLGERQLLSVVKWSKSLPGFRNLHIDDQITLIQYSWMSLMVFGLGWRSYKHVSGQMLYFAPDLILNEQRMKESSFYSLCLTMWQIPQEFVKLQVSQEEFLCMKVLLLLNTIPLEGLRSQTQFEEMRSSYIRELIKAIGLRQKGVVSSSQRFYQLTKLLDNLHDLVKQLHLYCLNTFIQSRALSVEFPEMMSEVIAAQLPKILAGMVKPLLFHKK
Outline: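 Fluorescence polarization competition of test compound against a fluorescently labelled ligand for binding to full-length receptor or its ligand-binding domain.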

Rattus norvegicus [3] = test: Antiinflammatory activity against carrageenan-induced paw edema Sprague-Dawley rat model assessed as inhibition of hind paw swelling at 100 mg/kg, po measured after 5 hrs post carrageenan challenge; assay type: functional
Outline: (§2)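 Male SD rats, fasted overnight plus up to 6 h more. Baseline hind paw volume taken by water plethysmometer. A single oral dose was given in a biologically acceptable medium. 2 h later, under anaesthesia, 1% carrageenan in PBS was injected subcutaneously into both hind paws. Volume was read 3 h post challenge, and swelling was taken as post-challenge minus baseline.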

Glucocorticoid receptor = target: T3, Glucocorticoid receptor (Homo sapiens, UniProt P04150); test: Transrepression activity of glucocorticoid receptor in human A549 cells assessed as inhibition of IL1beta-stimulated NFkappaB-dependent E-selectin transcription by luciferase reporter gene assay; assay type: cell-based
T3 sequence (P04150 whole entry): T1 sequence (whole entry)

Rattus norvegicus [4] = test: Antiinflammatory activity against carrageenan-induced paw edema Sprague-Dawley rat model assessed as inhibition of hind paw swelling at 30 mg/kg, po measured after 5 hrs post carrageenan challenge; assay type: functional; conditions: Rattus norvegicus, Sprague-Dawley, po, 5 h; outline: as §2
Rattus norvegicus [5] = test: Serum concentration in fasted Sprague-Dawley rat at 15 mg/kg, po after 6 hrs; conditions: in vivo
Rattus norvegicus [6] = test: Toxicity in carrageenan-induced paw edema Sprague-Dawley rat model assessed as increase in blood glucose level at 30 mg/kg, po measured […] by glucometer; assay type: organism-based; design: dose 30 mg/kg, route oral; conditions: in vivo; outline: as §1
Rattus norvegicus [7] = test: Serum concentration in fasted Sprague-Dawley rat at 30 mg/kg, po after 6 hrs; conditions: in vivo
Rattus norvegicus [8] = test: Toxicity in fasted Sprague-Dawley rat assessed as induction of TAT activity in liver homogenates at 7.5 to 30 mg/kg, po after 6 hrs; assay type: organism-based; design: dose 7.5-30 mg/kg, route oral; conditions: in vivo
Outline: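 Male SD rats, fasted, single oral dose. Liver was biopsied 6 h postdose, snap frozen, homogenised in 150 mM KCl and centrifuged. Protein-normalised supernatants were assayed for TAT activity, read as OD at 340 nm. Values are given as % of TAT activity in prednisolone-treated (30 mg/kg) rats.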

Rattus norvegicus [9] = test: Antiinflammatory activity in po dosed carrageenan-induced paw edema Sprague-Dawley rat model assessed as inhibition of hind paw swelling after 5 hrs post carrageenan challenge; assay type: functional; outline: as §2
Rattus norvegicus [10] = test: Serum concentration in fasted Sprague-Dawley rat at 7.5 mg/kg, po after 6 hrs; conditions: in vivo
Rattus norvegicus [11] = test: Antiinflammatory activity against carrageenan-induced paw edema Sprague-Dawley rat model assessed as inhibition of hind paw swelling at 50 mg/kg administered as po single dose after 5 hrs post carrageenan challenge; assay type: functional; outline: as §2
Rattus norvegicus [12] = test: Toxicity in carrageenan-induced paw edema Sprague-Dawley rat model assessed as increase in blood glucose level at 50 mg/kg, po measured […] by glucometer; assay type: organism-based; design: dose 50 mg/kg, route oral; conditions: in vivo; outline: as §1

SMILES	Efficacy [2] [%]	Ki (Progesterone receptor) [nM]	EC50 (Glucocorticoid receptor) [nM]	serum concentration (Rattus norvegicus [5]) [nM]	serum concentration (Rattus norvegicus [7]) [nM]	serum concentration (Rattus norvegicus [10]) [nM]	Activity (Rattus norvegicus [1])	inhibition in vivo at 100 mg/kg (Rattus norvegicus [3]) [%]	inhibition in vivo at 30 mg/kg (Rattus norvegicus [4]) [%]	Activity (Rattus norvegicus [6]) [%]	Activity (Rattus norvegicus [8])	Activity (Rattus norvegicus [9])	ED50 (Rattus norvegicus [9]) [mg/kg]	inhibition in vivo at 50 mg/kg (Rattus norvegicus [11]) [%]	Activity (Rattus norvegicus [12]) [%]
CC(C)(C(=O)Nc1nccs1)[C@@H](c1ccccc1)c1ccc(O)cc1	52	273	29.5				Non-toxic	46							
CC(C)(C(=O)Nc1nccs1)[C@@H](c1ccccc1)c1ccc(O)c(F)c1	68	53	8.6									Dose-dependent effect	45	61	< 1

Continued, in another order:

Efficacy [2] [%]	Ki (Progesterone receptor) [nM]	EC50 (Glucocorticoid receptor) [nM]	serum concentration (Rattus norvegicus [5]) [nM]	serum concentration (Rattus norvegicus [7]) [nM]	serum concentration (Rattus norvegicus [10]) [nM]	SMILES	Activity (Rattus norvegicus [1])	inhibition in vivo at 100 mg/kg (Rattus norvegicus [3]) [%]	inhibition in vivo at 30 mg/kg (Rattus norvegicus [4]) [%]	Activity (Rattus norvegicus [6]) [%]	Activity (Rattus norvegicus [8])	Activity (Rattus norvegicus [9])	ED50 (Rattus norvegicus [9]) [mg/kg]	inhibition in vivo at 50 mg/kg (Rattus norvegicus [11]) [%]	Activity (Rattus norvegicus [12]) [%]
68	22	9.3				CC(C)(C(=O)Nc1nccs1)[C@H]1c2ccccc2Oc2cc(O)ccc21									
62	53	3.5	157	311	59	CC(C)(C(=O)Nc1nncs1)[C@H]1c2ccccc2Oc2cc(O)ccc21			56	< 1	Non-toxic	Dose-dependent effect	44		
71	31	8.6				CC(C)(C(=O)Nc1nccs1)[C@@H](c1ccccc1)c1ccc(O)c(Br)c1									
